Assay outcomes (PubChem BioAssay)
Only some compounds are listed: those with a hit (about 0.72% of all), similar ones and a draw of the others.
bIAP inh – blocks bovine intestinal alkaline phosphatase activity; inhibition, % at 20 µM; purified bovine IAP, CDP-star luminescence, 30 min; 190,000 tested, under 10 active;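 active = over 50% inhibition of intestinal alkaline phosphatase at 20 µM in the single-dose screen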
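Assay system: bovine IAP enzyme; medium: DEA buffer 100 mM, pH 9.8, with MgCl2 1.0 mM, ZnCl2 0.02 mM; doses: 20 µM single dose; incubation: enzyme reaction for 30 min at room temperature; detection: CDP-star luminescence signal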
bIAP activator – intestinal alkaline phosphatase (bovine) activation | purified bovine IAP, CDP-star luminescence, 30 min; hits give high values; fold of DMSO-control signal, blank-subtracted | activation factor at 20 µM | actives 0.17% (n = 200,000);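 active = activation factor of 2 or more at 20 µM, a signal rise over negative controls twice the positive control's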
hIAP block – blocks human intestinal alkaline phosphatase | actives 0.12% (n = 330,000) | P09923 | inhibition, % at 10 µM | purified IAP, CDP-Star luminescence, 30 min | AID 2544;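 active = inhibition reaching a set limit with compound at 10 µM in the primary screen, cut at about 35% in these data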;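 also: plate controls were DMSO wells with enzyme for no effect and no-enzyme buffer wells for full effect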
Target sequence (P09923 whole entry, looked up): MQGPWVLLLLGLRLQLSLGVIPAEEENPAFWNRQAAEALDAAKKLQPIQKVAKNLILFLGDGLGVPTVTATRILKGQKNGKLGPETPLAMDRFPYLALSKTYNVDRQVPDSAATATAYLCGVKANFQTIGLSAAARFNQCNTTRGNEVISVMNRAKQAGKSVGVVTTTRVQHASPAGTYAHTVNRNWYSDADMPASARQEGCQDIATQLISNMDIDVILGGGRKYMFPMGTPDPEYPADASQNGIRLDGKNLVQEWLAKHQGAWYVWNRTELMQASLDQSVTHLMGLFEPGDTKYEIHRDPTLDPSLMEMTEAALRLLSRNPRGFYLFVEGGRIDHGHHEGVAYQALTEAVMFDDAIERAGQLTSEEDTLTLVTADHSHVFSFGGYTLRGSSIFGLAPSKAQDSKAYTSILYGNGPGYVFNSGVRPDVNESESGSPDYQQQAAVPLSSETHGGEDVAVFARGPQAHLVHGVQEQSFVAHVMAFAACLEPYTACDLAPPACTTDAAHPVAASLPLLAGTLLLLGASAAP
mIAP act – mouse IAP activation; activation factor at 10 µM; muIAP, CDP-Star luminescence, 30 min; hits give high values; 1 = vehicle-only enzyme signal, 0 = enzyme-free wells; actives 0.24% (n = 330,000); AID 2805;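 active = activation factor of at least 2 at 20 µM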
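Assay system: mouse IAP enzyme / Compound: DMSO-dissolved test compounds / Timing: 30 min, room temperature / Measured by: luminescence from enzymatic CDP-Star hydrolysis / Control set: DMSO-only wells, enzyme-free buffer wells as negative control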
mIAP block – blocks mouse intestinal alkaline phosphatase; purified mouse IAP, CDP-Star luminescence, 30 min; inhibition, % at 10 µM; actives 0.2% (n = 330,000); AID 2806;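 active = inhibition of at least 40% at 10 µM in the primary screen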;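 also: plate controls were DMSO with enzyme for no effect and no enzyme wells for full effect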
hIAP act – increases human intestinal alkaline phosphatase activity. actives 0.16% (n = 330,000). AID 2524. activation factor at 10 µM. purified human IAP, CDP-Star luminescence, 30 min; hits give high values; 1 = vehicle-only enzyme, 0 = enzyme-free background;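 active = activation factor of the enzyme at least 2-fold when tested at 20 µM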
hIAP act conf – human IAP activation confirmation; actives 10% (n = 880); purified IAP, CDP-Star luminescence, 30 min; hits give low values; activation (%Activity, negative = activation), % at 8.3 µM; shares compounds with hIAP act;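 active = at least twofold enzyme activation in any of six single-dose repeats, which the averaged readout prints as negative percent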
* hit, by the source's call; ! = not confirmed by another sample.

c1ccc(-c2cccc(-c3ccccn3)n2)nc1 was read as bIAP inh -16, bIAP activator 1.2, hIAP block -105, mIAP act 1.1, mIAP block -8, hIAP act 2.1* and hIAP act conf -113*.
O=C1OC(c2ccccc2)Cc2cc(C(=O)N3CCN(c4ccc(F)cc4)CC3)ccc21 (stereo unspecified) was read as hIAP block -8, mIAP act 0.91, mIAP block 9 and hIAP act 1.1.
Screening c1ccc(CN(CC2=NCCN2)c2ccccc2)cc1 returned bIAP inh -2, bIAP activator 337*!, hIAP block 19, mIAP act 1.1, mIAP block -5, hIAP act 0.98 and hIAP act conf -47.
For O=C(NC(=S)NNC(=O)c1ccccc1O)c1cccs1 the results were hIAP block -102, mIAP act 0.77, mIAP block 23, hIAP act 2* and hIAP act conf -3.
Screening COc1ccccc1NC(=O)c1ccc(Br)c(S(=O)(=O)N2CCCC2)c1 returned hIAP block -9, mIAP act 1.1, mIAP block -5 and hIAP act 1.1.
`CC(C)c1c(C(=O)N/N=C/c2ccc3c(c2)OCO3)nnn1-c1nonc1N` gave hIAP block -10, mIAP act 0.98, mIAP block 2 and hIAP act 1.1.
CCC(Oc1ccccc1C)C(=O)N1CCCN(C)CC1 (stereo unspecified) was read as hIAP block -8, mIAP act 0.94, mIAP block 6 and hIAP act 1.1.
Screening CCOc1ccc(NC(=O)NC(C)c2ccc3c(c2)OCO3)cc1 (stereo unspecified) returned hIAP block -8, mIAP act 1.2, mIAP block -21 and hIAP act 1.1.
`CCOc1ccc(C2NC(=O)C(C#N)=C(S)N2c2ccc(C)cc2)cc1OC` (stereo unspecified) gave bIAP inh 7, bIAP activator 0.9, hIAP block -103, mIAP act 0.86, mIAP block 14, hIAP act 2* and hIAP act conf -77.
Screening COC(=O)/C(C#N)=C/c1c(Oc2cc(C)cc(C)c2)nc2ccccn2c1=O returned hIAP block -103, mIAP act 0.88, mIAP block 12, hIAP act 2* and hIAP act conf 1.
CCc1ccc(-n2c(SCC(=O)Nc3cc(C)[nH]n3)nc3[nH]ncc3c2=O)cc1 was read as bIAP inh -63, bIAP activator 1.6, hIAP block -118, mIAP act 0.94, mIAP block 6, hIAP act 2.2* and hIAP act conf -5.
`Cc1ccc(S(=O)(=O)NCCC(=O)NNC(=O)COc2ccc(Br)cc2)cc1C` gave hIAP block -148, mIAP act 1.1, mIAP block -6, hIAP act 2.5* and hIAP act conf 41.
Screening Cc1ccsc1/C=N/Nc1ncnc2nc[nH]c12 returned bIAP inh -24, bIAP activator 1.2, hIAP block -126, mIAP act 0.97, mIAP block 3, hIAP act 2.3* and hIAP act conf -11.
For CC(=O)OCC(=O)c1c[nH]c2ccccc12 the results were bIAP inh -8, bIAP activator 1.1, hIAP block 12, mIAP act 0.97, mIAP block 2 and hIAP act 0.89.
Screening C[C@H](NC(=O)C1CCN(S(=O)(=O)c2ccccc2)CC1)C(=O)NCc1ccc(Cl)c(Cl)c1 returned hIAP block -16, mIAP act 1.1, mIAP block -6 and hIAP act 1.2.
COC(=O)c1cccc(NC(=O)c2ccc3c(c2)C(=O)N(Cc2cccnc2)C3=O)c1C was read as hIAP block -10, mIAP act 0.97, mIAP block 3 and hIAP act 1.1.
`COc1cc(/C=C2\SC(=S)N(N(C)c3ccccc3)C2=O)ccc1O` gave hIAP block 41*, mIAP act 0.69, mIAP block 30, hIAP act 0.59 and hIAP act conf 60.
Screening O=c1oc2cc([N+](=O)[O-])ccc2nc1/C=C(\O)c1cccc(Br)c1 returned hIAP block 23, mIAP act 0.82, mIAP block 18 and hIAP act 0.77.
For CC(C)CCNc1ncnc2c1nnn2Cc1ccccc1Cl the results were bIAP inh 7, bIAP activator 0.9, hIAP block 80*, mIAP act 0.96, mIAP block 4, hIAP act 0.2 and hIAP act conf 40.
For COc1ccc(CCNC(=O)COC(=O)C2CC2)cc1OC the results were hIAP block -8, mIAP act 1, mIAP block -4 and hIAP act 1.1.
`Cc1ccccc1SCC(=O)OCC(=O)N(C)c1c(N)n(Cc2ccccc2)c(=O)[nH]c1=O` gave hIAP block 4, mIAP act 1, mIAP block -4 and hIAP act 0.96.
Screening O=S(=O)(O)c1nc2ccccc2n1Cc1cccc2ccccc12 returned hIAP block -12, mIAP act 0.96, mIAP block 4 and hIAP act 1.1.
Screening COCCn1c(SCC(=O)N2CC(=O)Nc3ccccc32)nc2ccccc21 returned bIAP inh 10, bIAP activator 0.9, hIAP block 1, mIAP act 1, mIAP block 0 and hIAP act 0.99.
`O=C(NCc1ccccc1)C(=O)Nc1nc(-c2ccccc2)cs1` gave hIAP block -10, mIAP act 1, mIAP block -1 and hIAP act 1.1.
For C=CCn1c(=O)/c(=C\c2ccccn2)s/c1=C(/C#N)C(=O)NCC1CCCO1 (stereo unspecified) the results were bIAP inh -6, bIAP activator 1.1, hIAP block 8, mIAP act 0.93, mIAP block 7 and hIAP act 0.92.
Screening Cn1c(/C(C#N)=C(\O)c2ccc(Br)s2)nc2ccccc21 returned hIAP block 47*, mIAP act 0.95, mIAP block 5, hIAP act 0.53 and hIAP act conf 27.
For C1CCC(Nc2nc3nonc3nc2N2CCSCC2)C1 the results were bIAP inh -9, bIAP activator 1.1, hIAP block 37*, mIAP act 1, mIAP block -3, hIAP act 0.63 and hIAP act conf -3.
Screening CCCCNC(=S)NNC(=O)c1ccco1 returned bIAP inh 8, bIAP activator 0.9, hIAP block 44*, mIAP act 0.87, mIAP block 13, hIAP act 0.56 and hIAP act conf 9.
For CC(CCc1ccccc1)NC(=O)COC(=O)C(CCC(N)=O)NC(=O)c1ccc(F)cc1 (stereo unspecified) the results were hIAP block -7, mIAP act 1, mIAP block -2 and hIAP act 1.1.
